In the library only some 1.7% were active in any assay of this set; here they are far more common.
STEP block – STEP (human) phosphatase inhibition; AID 588621; inhibition, % at 20 µM; 360,000 compounds, 0.25% hits; P54829; recombinant STEP, OMFP fluorogenic substrate, fluorescence;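 active means inhibition at 20 µM, scaled per plate between control wells, above about 37%, limit read from the data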;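 further: 0% = DMSO with enzyme and substrate and 100% = substrate only without enzyme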
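material = STEP tyrosine phosphatase | reagent = fluorogenic phosphatase substrate OMFP at 25 µM final | doses = single compound dose of 20 µM, 1% DMSO final | schedule = 20 min reaction, room temperature, in the dark | measured by = fluorescence, 480/540 nm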
Scp1 inh – Scp-1 (human) phosphatase inhibition | Q9GZU7 | Recombinant Scp1, phosphopeptide, malachite green phosphate absorbance | inhibition, % at 20 µM | 340,000 compounds, 0.88% hits;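 active means inhibition above about 50% at 20 µM, limit read from the data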;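 further: plate controls were DMSO wells with enzyme for no effect and wells lacking enzyme for full effect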
Target sequence (Q9GZU7 76-261 limits assumed): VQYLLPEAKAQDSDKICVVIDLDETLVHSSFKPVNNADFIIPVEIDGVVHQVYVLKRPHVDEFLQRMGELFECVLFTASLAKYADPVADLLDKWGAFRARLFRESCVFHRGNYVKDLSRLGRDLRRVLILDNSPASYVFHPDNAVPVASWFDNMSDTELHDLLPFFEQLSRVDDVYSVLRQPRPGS
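assay system = SCP-1 phosphatase catalytic domain, residues 76-261 | buffer or medium = 50 mM Tris acetate pH 5.5, 0.005% Tween-20, 10 mM MgCl2 | incubation = enzyme reaction 45 min at room temperature, colour 5 min, stabilisation 30 min | signal = Phosphate-binding colour reagent, absorbance read at 630 nm | measure = % inhibition at 20 µM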
SUMO1-SIM PPI – modulators of human SUMO1-mediated protein-protein interactions | SUMO1 binding to a labelled peptide, TR-FRET, 1 h | inhibition, % at 20 µM | 360,000 compounds, 0.33% hits | AID 602429; in the data active means inhibition above about 37%
Target sequence (P63165 whole entry, looked up): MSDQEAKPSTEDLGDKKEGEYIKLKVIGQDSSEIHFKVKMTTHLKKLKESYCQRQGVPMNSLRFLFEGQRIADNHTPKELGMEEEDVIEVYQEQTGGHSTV
DNMT1 inh – DNMT1 (human) enzyme inhibition | P26358 | DNMT1 molecular beacon, Hinp1I cleavage, fluorescence | inhibition (reported as % activation of signal), % at 10 µM | 360,000 compounds, 0.83% hits; in the data active means inhibition above about 50%
LMPTP inh – blocks human LMPTP phosphatase | recombinant LMPTP-A, OMFP fluorogenic substrate, fluorescence intensity | 360,000 compounds, 0.22% hits | P24666 | inhibition, % at 20 µM;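 active means compounds that cut the enzyme signal by at least half of the control window in the single-dose screen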;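 further: plate controls were DMSO wells with enzyme plus substrate for no effect and substrate without enzyme for full effect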
Target sequence (P24666 whole entry, looked up): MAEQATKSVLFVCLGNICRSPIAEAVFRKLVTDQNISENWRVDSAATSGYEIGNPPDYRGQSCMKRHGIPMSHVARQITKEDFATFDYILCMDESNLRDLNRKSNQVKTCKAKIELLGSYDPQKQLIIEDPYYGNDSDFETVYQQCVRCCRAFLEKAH
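Assay system: LMPTP-A, protein tyrosine phosphatase of low molecular weight / Medium: pH 6.0 Bis-Tris buffer with DTT and Triton X-100 / Schedule: 50 min enzyme reaction at room temperature, protected from light / Measured by: endpoint fluorescence intensity from OMFP dephosphorylation / Read-out basis: % inhibition relative to no-enzyme and uninhibited control wells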
* marks the source's active call; other numbers are inactive results; i = inactive; . = no result shown; + = active, no number; ! = repeats disagree.

SMILES | STEP block | Scp1 inh | SUMO1-SIM PPI | DNMT1 inh | LMPTP inh
Cc1ccc(-c2nc3cccnc3o2)cc1NC(=O)COc1ccc(C(C)(C)C)cc1 | 6 | 8 | 1 | -7 | 6
CCCCN(C(=O)c1cc2c(s1)CCC2)c1c(N)n(CC(C)C)c(=O)[nH]c1=O | 1 | 18 | 8 | 27 | 5
CN1/C(=C/C=C/c2n(C)c3cc([N+](=O)[O-])c([N+](=O)[O-])cc3[n+]2C)C(C)(C)c2ccccc21 | 24 | . | -16 | 6 | 58*
CCCCCCN1C[C@@H](n2cc(C3CC3)nn2)[C@H](O)C[C@@H]1c1ccc(Cl)cc1 | 1 | . | -2 | 12 | 3
Cc1ccc(C)c(-n2sc3ccc(F)cc3c2=O)c1 | 0 | 70* | 2 | 2 | 0
CCN(CC(=O)NCc1cccs1)C(=O)c1cccc(S(=O)(=O)Nc2ccccc2Cl)c1 | -4 | 7 | 7 | 2 | -1
Cc1cc(NC(=O)COC(=O)CNS(=O)(=O)c2c(F)cc(F)cc2Br)no1 | 0 | -8 | 3 | 0 | -1
Oc1c(C(Nc2nc3ccccc3s2)c2ccco2)ccc2cccnc12 (centres undefined) | -1 | -5 | 49* | -9 | 4
CC(C)(C)c1ccc(/C=C2\Oc3cc(O)ccc3C2=O)cc1 | 2 | -2 | -22 | -2 | 4
O=C(Nc1cccc(Br)c1)C1CCCC1 | 0 | -11 | 0 | 2 | 1
O=C(Nc1ccc(Cl)cc1)Nc1nnc(-c2ccncc2)s1 | 10 | 3 | 9 | -16 | 60*
Cc1ccc(NC(=O)C2CCN(C(=O)c3cccs3)CC2)c(C)c1 | -2 | 99* | 3 | 2 | -3
COc1cccc2sc(Nc3nc(-c4cc5ccccc5oc4=O)cs3)nc12 | 4 | 11 | 61* | -2 | 12
CCCNC(=O)C1(C)CCN(Cc2cc(C(F)(F)F)ccc2Cl)C1 (centres undefined) | -2 | . | -1 | -1 | 1
COc1ccccc1N(Cc1ccccc1)S(=O)(=O)c1cccc(C(=O)Nc2cc(C)ccn2)c1 | 3 | 5 | -2 | -2 | -3
Cc1nc(S/C(=C/c2ccc(-c3ccc(C(=O)O)cc3)o2)C(=O)O)n[nH]1 | 15 | 75* | 8 | 28 | 0
CCCC1=NN2C(=N)/C(=C\c3cc(C)n(-c4cccc(C)c4)c3C)C(=O)N=C2S1 | -1 | -4 | -3 | 56* | -1
O=c1c(O)cccc2cc(O)c(O)c(O)c12 | 98* | 73* | 104* | 95* | 90*
CC1=NOC(=O)/C1=C\c1ccc(-c2cccc(Cl)c2)o1 | 8 | -4 | 40* | 57* | 4
CCCCN1C=C(C(=O)OC)C(c2ccccc2Cl)C(C(=O)OC)=C1 | 1 | -10 | 46* | 1 | 0
CN(C)c1ccc(C=c2c3cc(O)ccc3n3c2cc(-c2ccccc2)[n+]3C)cc1 | 14 | 7 | 69* | 30 | 94*
O=C(COC(=O)c1ccccc1O)Nc1cccc2ccccc12 | -2 | 0 | 6 | 37 | 0
CCCCn1c(N)c(N(C(=O)CSc2nnnn2-c2ccccc2C)C2CCCC2)c(=O)[nH]c1=O | -2 | -8 | -2 | 0 | 0
O=C(OCC(=O)N1CCN(C(=O)c2ccco2)CC1)c1cc(-c2ccc(Cl)c(Cl)c2Cl)nc2ccccc12 | 2 | -7 | 64* | -13 | 3
CO[C@@]1(NC(=O)CSCC#N)C(=O)N2C(C(=O)O)=C(CSc3nnnn3C)CS[C@@H]21 | 3 | 65* | 12 | 66* | -2
SMILES | STEP block | Scp1 inh | SUMO1-SIM PPI | DNMT1 inh | LMPTP inh
CC(C(=O)NCc1ccccc1)n1c(CSCCOc2ccccc2)nc2ccccc21 (centres undefined) | . | . | -5 | . | 1
Fc1ccc(-[n+]2nc(Nc3ccccc3)sc2-c2c3ccccc3cc3ccccc23)cc1 | 6 | 14 | -9 | -2 | 67*
O=C(N/N=C/c1ccco1)c1cc2ccccc2o1 | 0 | -5 | -25 | 1 | -1
Cc1noc(C)c1NC(=O)N(C)C[C@H]1Oc2ccc(NC(=O)c3ccncc3)cc2C(=O)N([C@H](C)CO)C[C@@H]1C | -4 | 68* | 3 | 9 | -3
CCN1/C(=C/C=C/c2sc3ccccc3[n+]2CC)Sc2ccccc21 | 3 | 4 | -31 | 29 | 62*
Fc1ccc(Nc2nnc(-c3ccncc3)s2)cc1Cl | -1 | . | 43* | 0 | 9
CN(C)CCNC(=O)c1cccc2nc3c(ccc4ccccc43)nc12 | 6 | 0 | -47 | 61* | -1
CCOC(=O)N1CCC(NC(=O)c2ccccc2C(=O)O)CC1 | -1 | -1 | 43* | 1 | -2
CC(C)(C)N1C(=O)c2ccc(C(=O)O)cc2C1=O | 0 | -15 | -3 | 0 | -2
COCCNc1nc(NCc2cccs2)nc2ccsc12 | 2 | . | 1 | -38 | 39
COc1ccc(C(=O)Oc2ccc(/C=N/NC(=O)c3ccccc3OC)cc2[N+](=O)[O-])cc1 | 0 | 1 | -4 | 17 | 1
Cc1ccccc1C1=C/C(=C(\SS/C(C(=O)c2ccc(OCC(=O)O)c(Cl)c2Cl)=C2\C=C(c3ccccc3C)SS2)C(=O)c2ccc(OCC(=O)O)c(Cl)c2Cl)SS1 | 15 | 10 | 116* | 47 | 73*
N=C(N)c1ccc(/C=C/c2ccc(C(=N)N)cc2O)cc1 | 0 | -5 | 78* | -7 | 65*
CN=c1scc(-c2ccccc2F)n1/N=C/c1ccc(O)c(O)c1O | 8 | 22 | -14 | -10 | 57*
O=C(Nc1ccc(Cl)c(-c2nc3ccccc3[nH]2)c1)c1ccc2c(c1)OCO2 | 2 | 0 | 6 | -7 | 2
O=C(/C=C/c1ccc(Br)o1)OCc1nc2ccsc2c(=O)[nH]1 | 89* | 86* | 120* | 104* | 76*
O=c1ccc2c(-c3ccccc3)c3ccc(O)cc3oc-2c1 | i | 18 | i | + | -148
Nn1c(SCC(=O)Nc2c(F)cc(F)cc2Br)nnc1C1CCCCC1 | 4 | 0 | 46* | -46 | 0
Cc1ccccc1-c1cc2nc(C)c(Cl)c(=O)n2[nH]1 | -4 | -10 | 25 | 0 | 0
COc1ccccc1/C=c1\sc2nc(-c3ccccc3OC)nn2c1=O | 8 | -7 | -1 | -17 | 0
Cc1nc(N)nc(N)c1-c1ccc(Cl)c(Cl)c1 | 2 | -5 | -3 | 8 | 57*
O=C(/C=C/c1ccco1)N1CCN(c2ncccn2)CC1 | -1 | 0 | -1 | 13 | 0
O=C(CSc1nc(-c2ccc(F)cc2)nc2c1Cc1ccccc1O2)Nc1ccc(C(=O)O)cc1 | 96* | 102* | 106* | 95* | 85*

From PubChem BioAssay
